ChEMBL document CHEMBL2016552, “Pyrazine-based Syk kinase inhibitors” (Bioorg Med Chem Lett, 2012)
pIC50: −log10 of the molar value. In brackets after ≈: the same amount, converted by molar mass.

Key:
[1] = target: Tyrosine-protein kinase SYK (Homo sapiens, UniProt P43405); assay: Inhibition of human recombinant […] using poly-GT as substrate and [33P]ATP after 40 mins by beta counting
LAD2 [2] = assay: Inhibition of IgE-mediated human LAD2 cell degranulation assessed as beta-hexosaminidase release using p-nitrophenyl-N-acetyl-D-glucosamide as substrate preincubated for 30 mins measured 90 mins after substrate addition by spectrophotometric analysis
[3] = Aqueous solubility of the compound at pH 7.4; format: physicochemical
[4] = Lipophilicity, log D of the compound at pH 7.4; format: physicochemical; conditions: buffer
[5] = target: T1, Tyrosine-protein kinase Lyn (Homo sapiens, UniProt P07948); assay: Inhibition of human Lyn
CHO = assay: Cytotoxicity against CHO cells; format: cell-based, Cricetulus griseus; conditions: chinese hamster
[6] = Apparent permeability across apical to basolateral side in human Caco2 cells; format: ADME, cell-based; conditions: Caco-2
[7] = Apparent permeability across basolateral to apical side in human Caco2 cells; format: ADME, cell-based; conditions: Caco-2
[8] = target: Tyrosine-protein kinase BTK (Homo sapiens) (UniProt Q06187); conditions: 1 uM
[9] = target: Calcium/calmodulin-dependent protein kinase type II subunit delta (Homo sapiens) (UniProt Q13557); conditions: 1 uM
[10] = target: Serine/threonine-protein kinase Chk1 (Homo sapiens) (UniProt O14757); conditions: 1 uM
[11] = target: Casein kinase I isoform delta (Homo sapiens) (UniProt P48730); conditions: 1 uM
[12] = target: Focal adhesion kinase 1 (Homo sapiens) (UniProt Q05397); conditions: 1 uM
[13] = target: Glycogen synthase kinase-3 beta (Homo sapiens) (UniProt P49841); conditions: 1 uM
[14] = target: Inhibitor of nuclear factor kappa-B kinase subunit beta (Homo sapiens) (UniProt O14920); conditions: 1 uM
[15] = target: Tyrosine-protein kinase ITK/TSK (Homo sapiens) (UniProt Q08881); conditions: 1 uM
[16] = target: Mitogen-activated protein kinase 10 (Homo sapiens) (UniProt P53779); conditions: 1 uM
[17] = target: Hepatocyte growth factor receptor (Homo sapiens) (UniProt P08581); conditions: 1 uM
[18] = target: Dual specificity mitogen-activated protein kinase kinase 6 (Homo sapiens) (UniProt P52564); conditions: 1 uM
[19] = target: 3-phosphoinositide-dependent protein kinase 1 (Homo sapiens) (UniProt O15530); conditions: 1 uM
[20] = target: Protein kinase C beta type (Homo sapiens) (UniProt P05771); conditions: 1 uM
[21] = target: Protein kinase C gamma type (Homo sapiens) (UniProt P05129); conditions: 1 uM
[22] = target: Protein kinase C epsilon type (Homo sapiens) (UniProt Q02156); conditions: 1 uM
[23] = target: MAP kinase-activated protein kinase 5 (Homo sapiens) (UniProt Q8IW41); conditions: 1 uM
[24] = target: Protein-tyrosine kinase 2-beta (Homo sapiens) (UniProt Q14289); conditions: 1 uM
[25] = target: Rho-associated protein kinase 2 (Homo sapiens) (UniProt O75116); conditions: 1 uM
[26] = target: Mitogen-activated protein kinase kinase kinase 7 (TAK1) (Homo sapiens) (UniProt O43318); conditions: 1 uM
[27] = target: Tyrosine-protein kinase ZAP-70 (Homo sapiens) (UniProt P43403); conditions: 1 uM
[28] = target: ALK tyrosine kinase receptor (Homo sapiens) (UniProt Q9UM73); conditions: 1 uM
[29] = target: Aurora kinase A (Homo sapiens) (UniProt O14965); conditions: 1 uM
[30] = target: Tyrosine-protein kinase receptor UFO (Homo sapiens) (UniProt P30530); conditions: 1 uM
[31] = target: Cyclin-dependent kinase 1/cyclin B1 (Homo sapiens) (UniProt P06493+P14635); conditions: 1 uM
[32] = target: Proto-oncogene tyrosine-protein kinase Src (Homo sapiens) (UniProt P12931); conditions: 1 uM
[33] = target: Fibroblast growth factor receptor 3 (Homo sapiens) (UniProt P22607); conditions: 1 uM
[34] = target: Tyrosine-protein kinase Fgr (Homo sapiens) (UniProt P09769); conditions: 1 uM
[35] = target: Vascular endothelial growth factor receptor 1 (Homo sapiens) (UniProt P17948); conditions: 1 uM
[36] = target: Receptor-type tyrosine-protein kinase FLT3 (Homo sapiens) (UniProt P36888); conditions: 1 uM
[37] = target: Macrophage colony-stimulating factor 1 receptor (Homo sapiens) (UniProt P07333); conditions: 1 uM
[38] = target: Tyrosine-protein kinase Fyn (Homo sapiens) (UniProt P06241); conditions: 1 uM
[39] = target: Glycogen synthase kinase-3 alpha (Homo sapiens) (UniProt P49840); conditions: 1 uM
[40] = target: Tyrosine-protein kinase HCK (Homo sapiens) (UniProt P08631); conditions: 1 uM
[41] = target: Tyrosine-protein kinase JAK2 (Homo sapiens) (UniProt O60674); conditions: 1 uM
[42] = target: Tyrosine-protein kinase JAK3 (Homo sapiens) (UniProt P52333); conditions: 1 uM
[43] = target: Tyrosine-protein kinase Lck (Homo sapiens) (UniProt P06239); conditions: 1 uM
[44] = target: Serine/threonine-protein kinase pim-1 (Homo sapiens) (UniProt P11309); conditions: 1 uM
[45] = target: Proto-oncogene tyrosine-protein kinase receptor Ret (Homo sapiens) (UniProt P07949); conditions: 1 uM
[46] = target: Ribosomal protein S6 kinase alpha-6 (Homo sapiens) (UniProt Q9UK32); conditions: 1 uM
[47] = target: High affinity nerve growth factor receptor (Homo sapiens) (UniProt P04629); conditions: 1 uM
[48] = target: Tyrosine-protein kinase Yes (Homo sapiens) (UniProt P07947); conditions: 1 uM
[49] = target: T1, Tyrosine-protein kinase Lyn; conditions: 1 uM
Target sequence in this assay (P07948 2-512 limits assumed): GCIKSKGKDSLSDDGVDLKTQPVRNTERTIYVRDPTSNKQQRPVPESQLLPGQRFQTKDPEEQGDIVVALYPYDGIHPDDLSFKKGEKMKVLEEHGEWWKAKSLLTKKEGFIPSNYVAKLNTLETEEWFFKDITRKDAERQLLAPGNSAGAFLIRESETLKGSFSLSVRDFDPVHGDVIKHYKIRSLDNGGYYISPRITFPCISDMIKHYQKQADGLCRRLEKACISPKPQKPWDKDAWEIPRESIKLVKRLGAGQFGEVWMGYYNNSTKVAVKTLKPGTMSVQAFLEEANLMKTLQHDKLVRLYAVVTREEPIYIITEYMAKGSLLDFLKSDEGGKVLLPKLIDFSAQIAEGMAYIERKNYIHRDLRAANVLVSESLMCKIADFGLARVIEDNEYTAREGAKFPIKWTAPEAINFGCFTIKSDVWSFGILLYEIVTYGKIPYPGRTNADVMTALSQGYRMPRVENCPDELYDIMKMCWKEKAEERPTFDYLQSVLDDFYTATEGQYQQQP

LAD2 [50] = assay: Inhibition of IgE-mediated human LAD2 cell degranulation assessed as beta-hexosaminidase release using p-nitrophenyl-N-acetyl-D-glucosamide as substrate at 1 uM preincubated for 30 mins measured 90 mins after substrate addition by spectrophotometric analysis; format: functional
Summary of the method: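 LAD2 mast cells sensitised overnight (37°, 5% CO2) in StemPro-34 with 2 mM glutamine and 100 ng/ml SCF plus 100 ng/ml biotin-IgE. Cells washed into release buffer (0.025% BSA), 10,000/well, compound 30 min, then streptavidin 125 ng/ml for 30 min. Supernatants and freeze-thaw lysates incubated with 1 mM substrate (citrate, pH 4.5) 90 min at 37°C. Stopped with 0.4 M glycine pH 10.0; A405 read.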

Chain of Receptor-type tyrosine-protein kinase FLT3 (Homo sapiens) (P36888 whole entry): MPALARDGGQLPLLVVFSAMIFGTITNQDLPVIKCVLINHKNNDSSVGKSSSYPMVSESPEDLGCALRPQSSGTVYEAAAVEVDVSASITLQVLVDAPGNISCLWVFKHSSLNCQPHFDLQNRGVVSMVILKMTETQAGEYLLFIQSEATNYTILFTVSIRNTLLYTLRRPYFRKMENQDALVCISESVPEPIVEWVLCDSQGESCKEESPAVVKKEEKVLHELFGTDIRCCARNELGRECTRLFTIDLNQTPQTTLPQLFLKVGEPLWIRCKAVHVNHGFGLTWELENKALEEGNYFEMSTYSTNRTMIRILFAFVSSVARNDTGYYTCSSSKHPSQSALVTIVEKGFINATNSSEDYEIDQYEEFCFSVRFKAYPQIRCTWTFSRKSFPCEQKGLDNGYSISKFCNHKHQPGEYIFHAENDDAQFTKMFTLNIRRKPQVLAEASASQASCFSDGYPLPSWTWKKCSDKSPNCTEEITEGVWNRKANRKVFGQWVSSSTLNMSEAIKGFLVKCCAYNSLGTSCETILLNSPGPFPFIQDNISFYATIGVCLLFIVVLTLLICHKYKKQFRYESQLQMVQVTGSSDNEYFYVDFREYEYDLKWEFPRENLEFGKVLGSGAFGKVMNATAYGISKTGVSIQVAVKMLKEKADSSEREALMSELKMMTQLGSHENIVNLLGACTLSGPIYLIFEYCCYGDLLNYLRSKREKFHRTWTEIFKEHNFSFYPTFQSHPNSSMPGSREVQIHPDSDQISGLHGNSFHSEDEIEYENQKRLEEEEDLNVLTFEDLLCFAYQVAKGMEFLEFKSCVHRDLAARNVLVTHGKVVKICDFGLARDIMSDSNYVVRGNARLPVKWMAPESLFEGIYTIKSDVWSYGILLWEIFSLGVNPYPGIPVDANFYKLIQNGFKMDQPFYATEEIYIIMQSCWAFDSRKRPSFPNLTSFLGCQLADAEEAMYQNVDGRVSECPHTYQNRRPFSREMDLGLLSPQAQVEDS
Chain of Focal adhesion kinase 1 (Homo sapiens) (Q05397 2-1052 limits assumed): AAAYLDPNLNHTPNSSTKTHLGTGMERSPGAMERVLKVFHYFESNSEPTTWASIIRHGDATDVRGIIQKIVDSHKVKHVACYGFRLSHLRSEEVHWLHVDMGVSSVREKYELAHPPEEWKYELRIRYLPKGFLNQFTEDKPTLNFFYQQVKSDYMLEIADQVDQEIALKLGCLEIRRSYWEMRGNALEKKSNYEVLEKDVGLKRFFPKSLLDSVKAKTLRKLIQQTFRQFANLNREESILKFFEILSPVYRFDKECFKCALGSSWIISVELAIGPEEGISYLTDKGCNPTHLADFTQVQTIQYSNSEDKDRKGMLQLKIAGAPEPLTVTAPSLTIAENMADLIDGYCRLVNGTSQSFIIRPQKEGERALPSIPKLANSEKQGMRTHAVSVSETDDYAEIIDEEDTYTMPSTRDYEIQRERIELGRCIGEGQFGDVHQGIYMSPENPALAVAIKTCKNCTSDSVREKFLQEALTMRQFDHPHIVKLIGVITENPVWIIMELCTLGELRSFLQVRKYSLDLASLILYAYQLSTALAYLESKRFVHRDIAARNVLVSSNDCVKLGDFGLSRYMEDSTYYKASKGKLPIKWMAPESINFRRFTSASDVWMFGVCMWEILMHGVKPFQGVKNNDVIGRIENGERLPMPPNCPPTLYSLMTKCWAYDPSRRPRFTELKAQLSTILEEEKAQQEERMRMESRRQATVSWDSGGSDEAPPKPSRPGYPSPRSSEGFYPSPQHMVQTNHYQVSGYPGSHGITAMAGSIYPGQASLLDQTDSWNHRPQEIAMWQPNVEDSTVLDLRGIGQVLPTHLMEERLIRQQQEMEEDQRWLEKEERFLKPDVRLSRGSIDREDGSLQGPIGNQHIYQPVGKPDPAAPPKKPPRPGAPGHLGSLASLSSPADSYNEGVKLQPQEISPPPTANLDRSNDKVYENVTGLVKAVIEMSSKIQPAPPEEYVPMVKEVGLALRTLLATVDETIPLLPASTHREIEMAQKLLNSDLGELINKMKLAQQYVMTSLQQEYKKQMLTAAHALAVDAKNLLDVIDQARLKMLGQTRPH
Chain of Tyrosine-protein kinase BTK (Homo sapiens) (Q06187 whole entry): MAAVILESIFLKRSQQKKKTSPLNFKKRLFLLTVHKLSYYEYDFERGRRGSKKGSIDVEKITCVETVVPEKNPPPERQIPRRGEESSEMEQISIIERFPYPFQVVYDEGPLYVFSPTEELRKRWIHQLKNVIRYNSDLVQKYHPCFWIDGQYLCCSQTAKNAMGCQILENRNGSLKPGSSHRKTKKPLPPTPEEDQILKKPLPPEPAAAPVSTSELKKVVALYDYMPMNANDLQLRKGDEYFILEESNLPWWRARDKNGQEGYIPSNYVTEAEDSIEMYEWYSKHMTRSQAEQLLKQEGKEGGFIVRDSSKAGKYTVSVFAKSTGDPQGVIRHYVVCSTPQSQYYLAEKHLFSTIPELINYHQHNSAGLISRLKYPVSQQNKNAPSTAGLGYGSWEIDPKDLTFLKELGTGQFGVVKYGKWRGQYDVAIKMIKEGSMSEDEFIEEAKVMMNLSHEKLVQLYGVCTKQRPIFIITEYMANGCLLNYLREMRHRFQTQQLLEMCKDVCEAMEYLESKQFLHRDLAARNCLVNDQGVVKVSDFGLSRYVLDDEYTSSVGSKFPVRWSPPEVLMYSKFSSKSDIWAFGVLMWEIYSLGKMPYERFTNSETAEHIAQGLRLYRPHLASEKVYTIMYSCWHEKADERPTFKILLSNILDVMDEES
Chain of Calcium/calmodulin-dependent protein kinase type II subunit delta (Homo sapiens) (Q13557 whole entry): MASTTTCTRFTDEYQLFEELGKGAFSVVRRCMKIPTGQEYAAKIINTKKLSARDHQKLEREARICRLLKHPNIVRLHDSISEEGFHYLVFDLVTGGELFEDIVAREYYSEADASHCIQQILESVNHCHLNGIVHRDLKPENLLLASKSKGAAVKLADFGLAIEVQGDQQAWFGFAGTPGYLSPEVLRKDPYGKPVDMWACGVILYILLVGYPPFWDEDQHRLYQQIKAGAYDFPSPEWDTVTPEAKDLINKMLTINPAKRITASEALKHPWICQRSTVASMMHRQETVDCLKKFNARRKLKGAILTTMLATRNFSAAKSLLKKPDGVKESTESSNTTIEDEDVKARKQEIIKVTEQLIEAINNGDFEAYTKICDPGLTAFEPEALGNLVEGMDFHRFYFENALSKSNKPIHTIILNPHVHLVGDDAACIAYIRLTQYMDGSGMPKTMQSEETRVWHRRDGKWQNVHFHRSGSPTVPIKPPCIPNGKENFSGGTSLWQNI
Chain of Tyrosine-protein kinase Fgr (Homo sapiens) (P09769 2-529 limits assumed): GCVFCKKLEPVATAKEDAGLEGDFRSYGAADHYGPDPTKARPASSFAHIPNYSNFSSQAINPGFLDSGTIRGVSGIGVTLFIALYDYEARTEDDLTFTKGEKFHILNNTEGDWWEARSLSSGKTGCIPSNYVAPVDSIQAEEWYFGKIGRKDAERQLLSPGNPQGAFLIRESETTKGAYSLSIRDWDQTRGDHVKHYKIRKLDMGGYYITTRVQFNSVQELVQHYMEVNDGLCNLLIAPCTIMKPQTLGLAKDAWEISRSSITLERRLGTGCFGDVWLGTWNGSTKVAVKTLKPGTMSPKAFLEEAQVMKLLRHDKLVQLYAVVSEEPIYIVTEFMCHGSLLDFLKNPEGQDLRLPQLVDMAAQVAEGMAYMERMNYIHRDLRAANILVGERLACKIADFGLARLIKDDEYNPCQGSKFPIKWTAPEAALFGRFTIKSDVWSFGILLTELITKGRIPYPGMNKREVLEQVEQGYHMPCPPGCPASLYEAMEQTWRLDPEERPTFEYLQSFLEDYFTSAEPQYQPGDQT
Chain of Mitogen-activated protein kinase 10 (Homo sapiens) (P53779 whole entry): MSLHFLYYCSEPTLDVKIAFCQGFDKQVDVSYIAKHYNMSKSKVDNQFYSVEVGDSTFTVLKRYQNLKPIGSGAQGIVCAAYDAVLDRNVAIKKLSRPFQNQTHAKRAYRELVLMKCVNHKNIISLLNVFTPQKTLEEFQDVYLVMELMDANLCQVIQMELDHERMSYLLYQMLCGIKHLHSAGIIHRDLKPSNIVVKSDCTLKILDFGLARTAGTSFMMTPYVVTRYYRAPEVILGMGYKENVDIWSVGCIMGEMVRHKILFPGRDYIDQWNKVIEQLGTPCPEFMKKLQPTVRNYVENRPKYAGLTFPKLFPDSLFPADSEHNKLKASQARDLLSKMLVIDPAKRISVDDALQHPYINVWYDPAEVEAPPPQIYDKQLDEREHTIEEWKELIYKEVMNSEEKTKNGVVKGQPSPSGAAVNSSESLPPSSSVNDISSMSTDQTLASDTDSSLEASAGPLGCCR
Chain of Dual specificity mitogen-activated protein kinase kinase 6 (Homo sapiens) (P52564 whole entry): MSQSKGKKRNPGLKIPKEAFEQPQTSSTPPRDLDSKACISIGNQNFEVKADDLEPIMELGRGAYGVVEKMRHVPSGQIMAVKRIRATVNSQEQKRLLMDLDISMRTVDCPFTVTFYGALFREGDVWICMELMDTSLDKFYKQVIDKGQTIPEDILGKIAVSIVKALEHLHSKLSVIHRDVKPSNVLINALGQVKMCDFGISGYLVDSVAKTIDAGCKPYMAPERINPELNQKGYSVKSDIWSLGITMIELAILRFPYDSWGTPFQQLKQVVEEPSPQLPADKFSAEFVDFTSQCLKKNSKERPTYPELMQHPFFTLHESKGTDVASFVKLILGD

## Cn1cc(-c2cccc(-c3cnc(N)c(C(=O)N[C@H]4C5CC6CC4C[C@@](O)(C6)C5)n3)c2)cn1
[1]
  pIC50: 7.40
LAD2 [2]
  pIC50: 7.05
[3]
  solubility: 25 µg/mL (≈ 56.2 µM)
[4]
  logD: 1.5
[5]
  pIC50: 6.49
CHO
  Activity: Non-toxic
[6]
  Papp A→B: 28 ×10⁻⁶ cm/s
[7]
  Papp B→A: 13 ×10⁻⁶ cm/s
[8]
  inhibition: < 50%
[9]
  inhibition: < 50%
[10]
  inhibition: < 50%
[11]
  inhibition: < 50%
[12]
  inhibition: < 50%
[13]
  inhibition: < 50%
[14]
  inhibition: < 50%
[15]
  inhibition: < 50%
[16]
  inhibition: < 50%
[17]
  inhibition: < 50%
[18]
  inhibition: < 50%
[19]
  inhibition: < 50%
[20]
  inhibition: < 50%
[21]
  inhibition: < 50%
[22]
  inhibition: < 50%
[23]
  inhibition: < 50%
[24]
  inhibition: < 50%
[25]
  inhibition: < 50%
[26]
  inhibition: < 50%
[27]
  inhibition: < 50%
[28]
  inhibition: > 50%
[29]
  inhibition: > 50%
[30]
  inhibition: > 50%
[31]
  inhibition: > 50%
[32]
  inhibition: > 50%
[33]
  inhibition: > 50%
[34]
  inhibition: > 50%
[35]
  inhibition: > 50%
[36]
  inhibition: > 50%
[37]
  inhibition: > 50%
[38]
  inhibition: > 50%
[39]
  inhibition: > 50%
[40]
  inhibition: > 50%
[41]
  inhibition: > 50%
[42]
  inhibition: > 50%
[43]
  inhibition: > 50%
[44]
  inhibition: > 50%
[45]
  inhibition: > 50%
[46]
  inhibition: > 50%
[47]
  inhibition: > 50%
[48]
  inhibition: > 50%
[49]
  inhibition: > 50%

## Nc1ncc(-c2cccc(-c3cn[nH]c3)c2)nc1C(=O)N[C@H]1C2CC3CC1C[C@@](O)(C3)C2
LAD2 [2]
  pIC50: 7.00

## Nc1ncc(-c2cccc(-c3cnn(CCO)c3)c2)nc1C(=O)N[C@H]1C2CC3CC1C[C@](O)(C3)C2
LAD2 [2]
  pIC50: 6.85

## Cn1cc(-c2cccc(-c3cnc(N)c(C(=O)N[C@H]4C5CC6CC4C[C@](O)(C6)C5)n3)c2)cn1
[1]
  pIC50: 7.70
LAD2 [2]
  pIC50: 6.92

## CC(C)(NC(=O)c1nc(-c2ccc3cn[nH]c3c2)cnc1N)C1CCNCC1
LAD2 [2]
  pIC50: 6.07

## NCCn1cc(-c2cccc(-c3cnc(N)c(C(=O)N[C@H]4C5CC6CC4C[C@@](O)(C6)C5)n3)c2)cn1
LAD2 [2]
  pIC50: 6.00

## NC(=O)Cn1cc(-c2cccc(-c3cnc(N)c(C(=O)N[C@H]4C5CC6CC4C[C@@](O)(C6)C5)n3)c2)cn1
LAD2 [2]
  pIC50: 6.80

## Cn1cc(-c2cccc(-c3cnc(N)c(C(=O)NC(C)(C)C4CCNCC4)n3)c2)cn1
LAD2 [2]
  pIC50: 6.26

## CCn1cc(-c2cccc(-c3cnc(N)c(C(=O)N[C@H]4C5CC6CC4C[C@](O)(C6)C5)n3)c2)cn1
LAD2 [2]
  pIC50: 6.74

## CCCn1cc(-c2cccc(-c3cnc(N)c(C(=O)N[C@H]4C5CC6CC4C[C@@](O)(C6)C5)n3)c2)cn1
LAD2 [2]
  pIC50: 6.77

## CC(C)(NC(=O)c1nc(-c2cccc3cn[nH]c23)cnc1N)C1CCNCC1
LAD2 [50]
  inhibition at 1 µM: 48%

## CC(C)(NC(=O)c1nc(-c2cccc(OC(F)(F)F)c2)cnc1N)C1CCNCC1
LAD2 [2]
  pIC50: 5.96

## COc1cncc(-c2cccc(-c3cnc(N)c(C(=O)NC(C)(C)C4CCNCC4)n3)c2)c1
LAD2 [50]
  inhibition at 1 µM: 65%

## COc1cc(-c2cnn(C)c2)cc(-c2cnc(N)c(C(=O)N[C@H]3C4CC5CC3C[C@@](O)(C5)C4)n2)c1
LAD2 [2]
  pIC50: 6.85

## Nc1ncc(-c2cccc(-c3cnn(CCO)c3)c2)nc1C(=O)N[C@H]1C2CC3CC1C[C@@](O)(C3)C2
LAD2 [2]
  pIC50: 6.92

## Nc1ccc(-c2cccc(-c3cnc(N)c(C(=O)N[C@H]4C5CC6CC4C[C@@](O)(C6)C5)n3)c2)cn1
LAD2 [2]
  pIC50: 6.74

## CC(C)(NC(=O)c1nc(-c2cccc(-c3ccc(N)nc3)c2)cnc1N)C1CCNCC1
LAD2 [2]
  pIC50: 6.25
[7]
  Papp B→A: 2.38 ×10⁻⁶ cm/s

## COc1cccc(-c2cnc(N)c(C(=O)NC(C)(C)C3CCNCC3)n2)c1
LAD2 [2]
  pIC50: 5.71

## CCn1cc(-c2cccc(-c3cnc(N)c(C(=O)N[C@H]4C5CC6CC4C[C@@](O)(C6)C5)n3)c2)cn1
LAD2 [2]
  pIC50: 6.96

## COCCn1cc(-c2cccc(-c3cnc(N)c(C(=O)N[C@H]4C5CC6CC4C[C@@](O)(C6)C5)n3)c2)cn1
LAD2 [2]
  pIC50: 6.74

## CC(C)(NC(=O)c1nc(-c2ccc3c(c2)NC(=O)C3)cnc1N)C1CCNCC1
LAD2 [50]
  inhibition at 1 µM: 10%

## CS(=O)(=O)Nc1cccc(-c2cnc(N)c(C(=O)N3CCC(O)CC3)n2)c1
[1]
  pIC50: < 4.30

## Nc1ncc(-c2cccc(-c3cnn(CC(=O)O)c3)c2)nc1C(=O)N[C@H]1C2CC3CC1C[C@@](O)(C3)C2
LAD2 [50]
  inhibition at 1 µM: 43%

## Nc1ncc(-c2ccc3cn[nH]c3c2)nc1C(=O)N[C@H]1C2CC3CC1C[C@@](O)(C3)C2
LAD2 [2]
  pIC50: 6.92

## Nc1ncc(-c2cccc(-c3cnn(CC(F)(F)F)c3)c2)nc1C(=O)N[C@H]1C2CC3CC1C[C@@](O)(C3)C2
LAD2 [2]
  pIC50: 6.85

## Nc1ncc(-c2ccc3cn[nH]c3c2)nc1C(=O)N[C@H]1C2CC3CC1C[C@](O)(C3)C2
LAD2 [2]
  pIC50: 6.40

## Cc1cc(-c2cnn(C)c2)cc(-c2cnc(N)c(C(=O)N[C@H]3C4CC5CC3C[C@@](O)(C5)C4)n2)c1
LAD2 [2]
  pIC50: 6.82

## CC(C)n1cc(-c2cccc(-c3cnc(N)c(C(=O)N[C@H]4C5CC6CC4C[C@@](O)(C6)C5)n3)c2)cn1
LAD2 [2]
  pIC50: 6.66
